Source: PubChem BioAssay (several laboratories)
In the library only some 2.9% were active in any assay of this set; here they are far more common.
SENP6 inh – SENP6 protease inhibition | 330,000 tested, 1.8% active | Recombinant SENP6 catalytic domain, aminoluciferin luminescence | AID 2599 | Q9GZR1 | inhibition, % at 10 µM;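 active = inhibition above about 50% at the single tested dose, limit read from the data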
SENP8 block-1 – blocks human SENP8 cleavage of Nedd8 substrate; 360,000 tested, 0.64% active; inhibition, % at 20 µM; recombinant SENP8, Nedd8 substrate fluorescence; AID 602440; in the data active = inhibition mostly above about 40%, no sharp cut-off; inactive = mostly below about 27%
SENP8 block-2 – SENP8 protease inhibition | Q96LD8 | purified SENP8, Z-RLRGG-aminoluciferin cleavage, luminescence | inhibition, % at 10 µM | 330,000 tested, 1.2% active | AID 2540; in the data active = inhibition above about 50%
SENP7 block – SENP7 protease inhibition; Q9BQF6; recombinant SENP7, Z-RLRGG-aminoluciferin luminescence, 40 min; inhibition, % at 5 µM; 330,000 tested, 1.5% active;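 active = inhibition above about 50% at the single test dose, limit read from the data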
Target sequence (Q9BQF6 706-1050 limits assumed): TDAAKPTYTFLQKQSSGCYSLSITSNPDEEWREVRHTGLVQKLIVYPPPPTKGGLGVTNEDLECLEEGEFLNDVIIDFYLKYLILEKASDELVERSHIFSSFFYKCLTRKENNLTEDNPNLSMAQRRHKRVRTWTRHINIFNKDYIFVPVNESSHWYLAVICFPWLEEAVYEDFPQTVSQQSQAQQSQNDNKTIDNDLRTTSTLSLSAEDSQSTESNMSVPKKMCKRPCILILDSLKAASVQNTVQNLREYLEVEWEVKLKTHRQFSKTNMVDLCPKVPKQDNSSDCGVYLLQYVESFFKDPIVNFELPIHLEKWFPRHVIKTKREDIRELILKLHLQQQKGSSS
SENP1 inh – blocks the human SENP1 SUMO protease catalytic domain. recombinant SENP1 catalytic domain, CyPet-SUMO1-YPet FRET cleavage. inhibition, % at 10 µM. 360,000 tested, 0.21% active;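 active = inhibition at least 30% at 10 µM, raw YFP signal under a set limit, fluorescence ratio 0.5 to 1.5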
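Test system: human SENP1 catalytic domain; medium: Tris pH 8 buffer plus EDTA, NaCl, BME, BSA, NP40, catalase; incubation: 50 min reaction at room temperature; technique: FRET, CFP and YFP emission; controls: no-enzyme low control and enzyme-plus-DMSO high control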
HSP90 inh – HSP90 refolding inhibition in rabbit reticulocyte lysate. luciferase refolding luminescence, 3 h. inhibition, % at 5.6 µM. 290,000 tested, 0.91% active;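 active = inhibition above the screen-wide mean plus 3 SD, computed separately per campaign, cut at about 16% in these data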;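 also: inhibitors lower the luminescence because luciferase stays unfolded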
HSP90 confirm – confirmation of HSP90 inhibitors; shares compounds with HSP90 inh; rabbit reticulocyte lysate, luciferase refolding luminescence, 3 h; inhibition, % at 5.9 µM; 2,300 tested, 64% active; AID 1846; in the data active = inhibition above about 18%
FLuc counter – firefly luciferase inhibition, HSP90 counter-screen; shares compounds with HSP90 inh; purified native firefly luciferase, luminescence; inhibition, % at 5.9 µM; 2,300 tested, 48% active; AID 1847;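 active = inhibition above the mean inhibition of all tested sample wells plus 3 SD, cut at about 10% in these data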
SENP8 conf-1 – human SENP8 inhibition, confirmed. Recombinant SENP8, Z-RLRGG-aminoluciferin luminescence, 60 min. inhibition, % at 12.5 µM. 6,200 tested, 40% active. shares compounds with SENP7 block;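 active = mean inhibition across replicates above about 50%, limit read from the data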
SENP6 conf – confirmation of human SENP6 protease inhibitors; shares compounds with SENP7 block; recombinant SENP6, Z-RLRGG-aminoluciferin luminescence; inhibition, % at 12.5 µM; 6,200 tested, 58% active; AID 488915
SENP7 confirm – human SENP7 inhibition, confirmed. shares compounds with SENP7 block. recombinant SENP7, Z-RLRGG-aminoluciferin luminescence, 40 min. inhibition, % at 12.5 µM. 6,200 tested, 69% active. AID 488917
Casp3 SENP sel – caspase-3 inhibition (SENP selectivity assay); shares compounds with SENP7 block; purified caspase-3, Z-DEVD-aminoluciferin luminescence, 60 min; inhibition, % at 12.5 µM; 6,200 tested, 60% active; AID 488918;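 active = mean inhibition above about 50%, limit read from the data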
Target sequence (P42574 28-227 limits assumed): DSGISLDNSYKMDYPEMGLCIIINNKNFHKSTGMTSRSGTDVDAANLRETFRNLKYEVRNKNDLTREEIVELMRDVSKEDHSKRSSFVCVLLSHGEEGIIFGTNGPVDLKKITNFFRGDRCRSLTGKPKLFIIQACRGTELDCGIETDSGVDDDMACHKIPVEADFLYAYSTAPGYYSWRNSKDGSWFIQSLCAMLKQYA
SENP luc ctr – counter-screen for SENP inhibitors: luminescence interference; inhibition, % at 12.5 µM; Pre-incubated SENP8/Z-RLRGG-aminoluciferin, luciferase luminescence interference; shares compounds with SENP7 block; AID 488919; 6,200 tested, 39% active;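 active = mean inhibition above about 50% when retested at one dose, limit read from the data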
SENP8 conf-2 – confirmation of human SENP8 protease inhibitors. 1,400 tested, 15% active. inhibition, % at 25 µM. shares compounds with SENP8 block-1. purified SENP8, Nedd8-AMC/pro-Nedd8 cleavage fluorescence, 30 min; in the data active = inhibition mostly above about 39%, no sharp cut-off; inactive = mostly below about 34%
Large screens that a line does not name were inactive (follow-up assays come after a bar, where shown).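 The calls were made as follows, unless noted: active = mean inhibition above about 50% in the one-dose retest (limit read from the data); inactive = the rest.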

Cc1cc(F)ccc1C(O)c1ncc(-c2ccc3ccccc3c2)[nH]1 (centres undefined)	none (no result: SENP6 inh, SENP8 block-2, SENP7 block, HSP90 inh)
CN(C)Cc1c(OC(=O)c2ccc(N)cc2)ccc2ccccc12	none (no result: SENP6 inh, SENP8 block-2, SENP7 block, HSP90 inh)
CC(C(=O)O)c1ccc(N2Cc3ccccc3C2=O)cc1 (centres undefined)	SENP6 inh 54.2, HSP90 inh 26.9 | HSP90 confirm 35.5 | FLuc counter 32.2 | SENP8 conf-1 inactive | SENP6 conf inactive | SENP7 confirm 72.5 | Casp3 SENP sel 77.9 | SENP luc ctr 55.2
CS(=O)(=O)Nc1ccccc1-c1ccc2nccn2c1	none (no result: SENP6 inh, SENP8 block-2, SENP7 block, HSP90 inh)
O=C(Nc1nccs1)c1cc2c(s1)CCCCC2	SENP6 inh 95.3, SENP8 block-2 94.9, SENP7 block 98.2, HSP90 inh 58.6 | HSP90 confirm 86.3 | FLuc counter 81.4 | SENP8 conf-1 98.0 | SENP6 conf 99.2 | SENP7 confirm 102.3 | Casp3 SENP sel 96.6 | SENP luc ctr 86.8
Cc1nc(NC(=O)c2cc3ccccc3o2)sc1C	SENP6 inh 88.7, SENP8 block-2 88.6, SENP7 block 90.0, HSP90 inh 39.9 | HSP90 confirm 53.6 | FLuc counter 47.3 | SENP8 conf-1 71.2 | SENP6 conf 91.4 | SENP7 confirm 100.1 | Casp3 SENP sel 92.7 | SENP luc ctr inactive
COc1ccc(OC)c(/C=C/C(=O)N2CCN(S(=O)(=O)c3ccc(C)cc3C)CC2)c1	none (no result: HSP90 inh)
Cc1ccc2c(c1)N=C(c1ccc(Cl)cc1)CO2	SENP6 inh 96, SENP8 block-2 95, SENP7 block 98 | SENP8 conf-1 83 | SENP6 conf 82 | SENP7 confirm 85 | Casp3 SENP sel 80 | SENP luc ctr 57
Cc1ccc(S(=O)(=O)N(C)c2ccc(OC(=O)c3cccs3)cc2)cc1C	none (no result: HSP90 inh)
COCCn1c(C)cc(C2=NNC(=Nc3ccc(OC)cc3)SC2)c1C	none
CCc1nnc(N/N=C/c2ccc(N3CCC(C)CC3)c([N+](=O)[O-])c2)n1N	SENP8 block-1 62, HSP90 inh 21 | HSP90 confirm inactive | FLuc counter inactive | SENP8 conf-2 43
CC(C)(C)c1cc(C(=O)N/N=C/c2ccc(-c3ccccc3[N+](=O)[O-])o2)n[nH]1	SENP6 inh 52 | SENP8 conf-1 inactive | SENP6 conf inactive | SENP7 confirm inactive | Casp3 SENP sel inactive | SENP luc ctr inactive
COc1ccccc1NC(=O)C(=O)c1cn(CC(=O)N2CCOCC2)c2ccccc12	SENP6 inh 51.9, SENP7 block 55.7, HSP90 inh 21.3 | HSP90 confirm inactive | FLuc counter inactive | SENP8 conf-1 inactive | SENP6 conf inactive | SENP7 confirm inactive | Casp3 SENP sel inactive | SENP luc ctr inactive
N#CC(C#N)=c1ccc2c(c1)NC1(CCCCC1)N=2	SENP8 block-1 42, HSP90 inh 52 | HSP90 confirm inactive | FLuc counter inactive | SENP8 conf-2 24
COc1ccc2nc(NC(=O)Nc3ccccc3)sc2c1	SENP6 inh 68.4, SENP7 block 84.7 | SENP8 conf-1 inactive | SENP6 conf inactive | SENP7 confirm 91.1 | Casp3 SENP sel 51.5 | SENP luc ctr inactive
Cc1ccc(F)c(Oc2cc(NN3CCCCC3)c([N+](=O)[O-])cc2[N+](=O)[O-])c1	none
O=C(O)CCN1C(=O)/C(=C/c2ccc(-c3nc4ccccc4s3)o2)SC1=S	none
Cc1ccc(/C(N)=N/OC(=O)c2ccc(C)cc2Cl)cc1	SENP6 inh 80.5, SENP8 block-2 70.3, SENP7 block 85.1, HSP90 inh 27.7 | HSP90 confirm 60.2 | FLuc counter 56.1 | SENP8 conf-1 62.7 | SENP6 conf 63.2 | SENP7 confirm 88.6 | Casp3 SENP sel 56.9 | SENP luc ctr inactive
Cc1cc[n+](-c2[nH]c(=O)sc2/C=N/NC([S-])=Nc2ccccc2)cc1C	none
O=C(N[C@H]1C/C=C\C[C@H](CC(=O)N(CCO)Cc2ccccc2)C(=O)N[C@@H](c2ccccc2)COC1=O)OCC1c2ccccc2-c2ccccc21	none (no result: HSP90 inh)
O=C(Nc1ccc(N2CCOCC2)cc1)C1CCN(S(=O)(=O)Cc2ccccc2)CC1	SENP8 block-1 40, HSP90 inh 25 | HSP90 confirm inactive | FLuc counter inactive | SENP8 conf-2 inactive
Cc1cc(C(=O)COC(=O)c2ccc(O)cc2)c(C)n1CC1CCCO1 (centres undefined)	SENP6 inh 53.8, HSP90 inh 31.8 | HSP90 confirm 39.2 | FLuc counter 42.5 | SENP8 conf-1 53.9 | SENP6 conf inactive | SENP7 confirm 82.9 | Casp3 SENP sel 67.3 | SENP luc ctr inactive
Cc1ccc(NC(=O)c2ccccc2)cc1	SENP7 block 50 | SENP8 conf-1 inactive | SENP6 conf inactive | SENP7 confirm 78 | Casp3 SENP sel 72 | SENP luc ctr 54
N#CC(C#N)=C1NC(N)=C(C#N)C(c2ccccc2)=C1C#N	none
COc1ccc(/C=N/Nc2nnc(C)n2N)cc1OC	SENP8 block-1 41, HSP90 inh 19 | HSP90 confirm inactive | FLuc counter inactive | SENP8 conf-2 inactive
N#Cc1cc2ccc(N3CCOCC3)cc2cc1C#N	SENP6 inh 90.9, SENP8 block-2 88.5, HSP90 inh 17.9 | HSP90 confirm inactive | FLuc counter inactive | SENP8 conf-1 inactive | SENP6 conf inactive | SENP7 confirm inactive | Casp3 SENP sel inactive | SENP luc ctr inactive
Cc1ccc(C)c(C(=O)COC(=O)c2cccc(N3C(=O)c4c(C)nc5ccccc5c4C3=O)c2)c1	SENP8 block-1 42, HSP90 inh 27 | HSP90 confirm inactive | FLuc counter inactive | SENP8 conf-2 inactive
Cc1cccc(/C(N)=N/OC(=O)c2ccc(Cl)cc2Cl)c1	SENP6 inh 94.2, SENP8 block-2 97.3, SENP7 block 98.3, HSP90 inh 21.4 | HSP90 confirm 37.4 | FLuc counter 49.7 | SENP8 conf-1 99.1 | SENP6 conf 100.3 | SENP7 confirm 103.1 | Casp3 SENP sel 98.9 | SENP luc ctr 95.5
CC1CCN(c2ccc(-c3cccs3)nn2)CC1	SENP6 inh 98.8, SENP8 block-2 94.0, SENP7 block 96.1, HSP90 inh 80.9 | HSP90 confirm 90.1 | FLuc counter 84.4 | SENP8 conf-1 63.9 | SENP6 conf 96.5 | SENP7 confirm 102.0 | Casp3 SENP sel 94.5 | SENP luc ctr inactive
Nn1cnnc1N/N=C/c1ccc(Cl)c([N+](=O)[O-])c1	SENP8 block-1 66, HSP90 inh 46 | HSP90 confirm inactive | FLuc counter inactive | SENP8 conf-2 64
COc1cccc(CNC(C)(C)CO)c1OCc1ccc(Cl)cc1	none
COc1ccc(C(=O)OCC(=O)Nc2sccc2C(N)=O)cc1[N+](=O)[O-]	none (no result: HSP90 inh)
